The text below walks through data of paper PMC9444042 (Neurotoxicology, 2021).

“Also recorded” adds a separate entry of the source. Read-outs that look alike come from different tables or passages of the source.

Data set [1] relates to iPSC-derived human cortical glutamatergic neurons. It counts as cell-based.
Data set [2] concerns iPSC-derived human spinal motor neurons. The format is cell-based.
Data set [3] relates to GFP-labeled iPSC-derived human neurons. It counts as cell-based.
In data set [4] the test system is LUHMES. The settings on record: NeuriTox test, IC50 (viability/neurite area) ratio ≥4; ref Delp et al., 2018; cited from earlier work.
Data set [5] deals with iPSC-derived human spinal motor neurons. The data set is described as follows: Cell viability / cytotoxicity. It counts as cell-based. An outline of the steps: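 GFP-expressing iPSC-derived motor neurons were seeded at 800 cells/well on PDL-coated 1536-well plates and grown 40 h at 37 °C. Test compound was then added at 11 concentrations (1.56 nM–92 μM, 1:3) and exposed 24 and 48 h. Cells were counted as number of objects from GFP high-content images (488/530 nm, 20×, four fields/well). Values were normalized to 46 μM rotenone (−100%) and 0.46% DMSO (0%), in triplicate.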

The subject of data set [6] is PeriTox test cells. Conditions: IC50 (viability/neurite area) ratio ≥3, ref Delp et al., 2018; cited from earlier work.
The mark [7] stands for this setting: cortical neurons, active at either 24 or 48 hours, 1.56 nM to 92 μM.
Where [8] appears, read: motor neurons, active at either 24 or 48 hours, 1.56 nM to 92 μM.
The mark [9] stands for this setting: cortical and/or motor neurons, not specified, 24 or 48 hours, up to 92 μM.
[10] abbreviates: cortical neurons, 24 hours of treatment.
Where [11] appears, read: cortical neurons, 48 hours of treatment.

Turning to `Brc1ccc(Oc2ccc(Br)cc2Br)c(Br)c1` [2,2′,4,4′-tetrabromodiphenyl ether], the “neurite outgrowth inhibition (activity call)” value in data set [1] (setting [7]) was “only affected neurite outgrowth in motor neurons”; in data set [2] (setting [8]), “affected”; in data set [2] (motor neurons, active at either 24 or 48 hours, 1.56 nM to 92 μM, listed as 2,2’,4,4’-tetrabromodiphenyl ether), “inhibited”.

As to `CCCCC(CC)COC(=O)c1cc(Br)c(Br)c(Br)c1Br` (stereo not drawn) [2-ethylhexyl-2,3,4,5-tetrabromobenzoate], the “neurite outgrowth inhibition in this study (activity call)” value in data set [3] (setting [9]) is given as “inhibit neurite outgrowth”.

In the case of `CC(C)(c1cc(Br)c(O)c(Br)c1)c1cc(Br)c(O)c(Br)c1` [3,3’,5,5’-tetrabromobisphenol A], the “neurite outgrowth inhibition (activity call)” value in data set [1] (setting [7]) is on record as “inhibited”.

Take `COc1cc2c(c(OC)c1OC)-c1ccc(OC)c(=O)cc1[C@@H](NC(C)=O)CC2` [Colchicine]: the “neurite outgrowth inhibition (activity call)” value in data set [1] (setting [7]) and in data set [2] (setting [8]) was “inhibited” throughout.

Turning to `CC/C(=C(/CC)c1ccc(O)cc1)c1ccc(O)cc1` [Diethylstilbestrol], the “selective effect on neurite outgrowth” value in data set [4] was “selective effects”.

As for `O=C1O[C@H]([C@@H](O)CO)C(O)=C1O` [L-ascorbic acid], in data set [3] (setting [9]), the “neurite outgrowth inhibition in this study (activity call)” value is “inhibitor of neurite outgrowth”. Also, the cytotoxicity entry in data set [5] was “cytotoxic”.

As for `CCCCCC` [N-hexane, n-hexane], in data set [3], the “neurite outgrowth inhibition in this study (activity call)” value is “not have been active”.

For the compound `CC(C)[C@@H]1NC(=O)[C@H](C)OC(=O)[C@@H](C(C)C)NC(=O)[C@@H](C(C)C)OC(=O)[C@H](C(C)C)NC(=O)[C@H](C)OC(=O)[C@@H](C(C)C)NC(=O)[C@@H](C(C)C)OC(=O)[C@H](C(C)C)NC(=O)[C@H](C)OC(=O)[C@@H](C(C)C)NC(=O)[C@@H](C(C)C)OC1=O` [Valinomycin], the “selective effect on neurite outgrowth” value in data set [6] and in data set [4] was “selective effects” in each case. Also, the “selective effect on neurite outgrowth in this study” value in data set [3] (neuron type not specified) is given as “selective effects”.

In the case of `c1ccc2cc3ccccc3cc2c1` [anthracene], the “neurite outgrowth inhibition (activity call)” value was “only affected neurite outgrowth in motor neurons” in data set [1] (setting [7]) and “affected” in data set [2] (setting [8]).

As for `CN(C)c1ccc(C(=N)c2ccc(N(C)C)cc2)cc1.Cl` [auramine O], the “neurite outgrowth inhibition in this study (activity call)” value in data set [3] (setting [9]) is “inhibit neurite outgrowth”.

Take `c1ccc2c(c1)-c1cccc3c1c-2cc1ccccc13` [benzo (b) fluoranthene]: the “neurite outgrowth inhibition (activity call)” value in data set [1] is given as “active”.

For `Oc1ccc(C(c2ccc(O)cc2)(C(F)(F)F)C(F)(F)F)cc1` [bisphenol AF], in data set [1] (setting [7]), the “neurite outgrowth inhibition (activity call)” value is “inhibitory effects; also recorded: inhibited”. Moreover, the “neurite outgrowth inhibition in this study (activity call)” value in data set [3] (setting [9]) is listed as “inhibit neurite outgrowth”.

In the case of `CC(C)(c1ccc(O)cc1)c1ccc(O)cc1` [bisphenol A], the “neurite outgrowth inhibition (activity call)” value in data set [1] (setting [10]) is on record as “not active”; in data set [1] (setting [11]), “active; also recorded: inhibitory effects”.

`Cn1c(=O)c2c(ncn2C)n(C)c1=O` [caffeine]: the “neurite outgrowth inhibition (activity call)” value in data set [1] was “only affected neurite outgrowth in motor neurons”; in data set [2] it was “inhibited; also recorded: affected”. Further, the “neurite outgrowth inhibition in this study (activity call)” value in data set [3] (setting [9]) was “inhibit neurite outgrowth”.

`CC1(C)[C@H](C(=O)O[C@H](C#N)c2cccc(Oc3ccccc3)c2)[C@@H]1C=C(Br)Br` [deltamethrin]: the results for the “neurite outgrowth inhibition (activity call)” value in data set [1] (setting [10]) and in data set [1] (setting [11]) were “not active” and “active; also recorded: inhibitory effects”, respectively.

Consider `C[C@]12CC[C@@H]3c4ccc(O)cc4CC[C@H]3[C@@H]1CC[C@@H]2O` [estradiol], for which, in data set [3] (setting [9]), the “neurite outgrowth inhibition in this study (activity call)” value was “inhibit neurite outgrowth”.

With `CCCCC(CC)COP(=O)(Oc1ccccc1)Oc1ccccc1` (stereo not drawn) [ethylhexyl diphenyl phosphate, 2-ethylhexyl diphenyl phosphate], the “neurite outgrowth inhibition (activity call)” value in data set [1] (setting [10]) is recorded as “active”.

Turning to `CC(=O)[O-].CC(=O)[O-].O.O.O.[Pb+2]` [lead (II) acetate trihydrate], in data set [3] (setting [9]), the “neurite outgrowth inhibition in this study (activity call)” value is recorded as “inhibit neurite outgrowth”.

As for `[CH3][Hg][Cl]` [methyl mercuric (II) chloride], the “neurite outgrowth inhibition (activity call)” value in data set [1] (setting [7]) and in data set [2] (setting [8]) was “inhibited” throughout.

On to `CCOP(=S)(OCC)Oc1ccc([N+](=O)[O-])cc1` [parathion], for which the “neurite outgrowth inhibition (activity call)” value in data set [1] (setting [7]) is recorded as “inhibitory effects; also recorded: inhibited”.

On to `CCC1(c2ccccc2)C(=O)NC(=O)NC1=O` [phenobarbital], for which, in data set [3] (setting [9]), the “neurite outgrowth inhibition in this study (activity call)” value was “not be active”.

With `C=C(C)[C@H]1Cc2c(ccc3c2O[C@@H]2COc4cc(OC)c(OC)cc4[C@@H]2C3=O)O1` [rotenone], the “selective effect on neurite outgrowth” value in data set [4] is reported as “selective effects”. Further, the “neurite outgrowth inhibition (activity call)” value in data set [1] (setting [7]) and in data set [2] (setting [8]) was “inhibited neurite outgrowth in a concentration dependent manner” throughout.

With `CC(C)(C)C(O)(CCc1ccc(Cl)cc1)Cn1cncn1` (stereo not drawn) [tebuconazole], the “neurite outgrowth inhibition (activity call)” value in data set [1] (setting [10]) is reported as “not active”; in data set [1] (setting [11]), “active; also recorded: inhibitory effects”.
